Measured values from different studies.
Protocols differ between the studies behind these lines.
Observed: cell growth or viability

SMILES	cell line	technique	time	IC50
O=[N+]([O-])c1ccc(Cn2cc(Cn3c4ccccc4c4nc5ccccc5nc43)nn2)cc1	INS1	MTT	24 h	> 100 µM
O=c1c(O)c(-c2cc(O)c(O)c(O)c2)oc2cc(O)cc(O)c12	SCaBER	ATP luminescence	72 h	30.3 µM
CC(C)[C@H](N)c1nc2cc(-c3ccnc(Cl)c3)sc2c(=O)[nH]1	COLO 205	MTT	–	1.6 µM
O=C1Nc2ccc(F)cc2C(=O)CCc2ccccc21	L6	–	–	110 µM
C#C[C@]1(CO)O[C@@H](n2cnc3c(N)nc(F)nc32)C[C@@H]1O	MDCK-II	MTT	48 h	377 µM
CC(C)C[C@H](NC(=O)[C@H](Cc1ccccc1)NC(=O)c1cnccn1)B(O)O	GISTT1	resazurin	72 h	< 0.07 µM
CC(C)[C@H](N)c1nc2cc(N3CCNCC3)sc2c(=O)[nH]1	COLO 205	MTT	–	> 10 µM
O=c1ncccn1[C@@H]1O[C@H](CO)[C@@H](O)[C@H]1O	MEC1	–	48 h	195 µM
CCN1C(=O)N(c2c(F)c(OC)cc(OC)c2F)Cc2cnc3[nH]c(CN4CCOCC4)cc3c21	MDA-MB-453	ATP luminescence	96 h	0.0764 µM
COc1cccc(C(=O)c2cc3c(-c4ccccc4)c(O)ccc3o2)c1	L1210	–	48 h	38 µM
O=C1Nc2ccc(OC(F)(F)F)cc2C(=O)CCc2ccccc21	L6	–	–	44 µM
O=C(c1ccccc1)c1cc2c(-c3ccccc3)c(O)ccc2o1	L1210	–	48 h	37 µM
O=C(O)c1ccc2c(c1)C(=O)CCc1ccccc1C(=O)N2	L6	–	–	220 µM
CC(=O)[C@]1(O)Cc2c(O)c3c(c(O)c2[C@@H](O[C@H]2C[C@H](N)[C@H](O)[C@H](C)O2)C1)C(=O)c1ccccc1C3=O	GISTT1	resazurin	72 h	0.1 µM
O=C1CCc2ccccc2CC(=O)c2ccccc2N1	L6	–	–	> 380 µM
CC(C)=CCC/C(C)=C/COc1ccc2ccc(=O)oc2c1	COLO 205	MTT	72 h	63.1 µM
O=C1Nc2ccccc2C(=O)CCc2cc(F)ccc21	L6	–	–	96 µM
CCC(=O)Nc1cc(Nc2nc(N3CCc4sccc4C3)c3cccnc3n2)c(OC)cc1N1CCN(CCO)CC1	NCI-H460	MTT	–	> 50 µM
COc1cc(OC)cc(C(=O)c2cc3c(-c4ccccc4)c(O)ccc3o2)c1	L1210	–	48 h	19 µM
O=C1c2c(O)ccc(O)c2C(=O)c2c(NCCNCCO)ccc(NCCNCCO)c21	GISTT1	resazurin	72 h	0.42 µM

SMILES	cell line	technique	time	IC50
CCC(=O)Nc1cc(Nc2nc(N3CCc4sccc4C3)c3cccnc3n2)c(OC)cc1N1CCOCC1	NCI-H460	MTT	–	> 50 µM
COc1ccccc1C(=O)c1cc2c(-c3ccccc3)c(O)ccc2o1	L1210	–	48 h	> 50 µM
Nc1nc(F)nc2c1ncn2[C@@H]1O[C@H](COP(=O)(O)O)[C@@H](O)[C@@H]1O	GISTT1	resazurin	72 h	> 1 µM
O=c1c(O[C@@H]2O[C@H](CO)[C@@H](O)[C@H](O)[C@H]2O)c(-c2ccc(O)c(O)c2)oc2cc(O)cc(O)c12	SCaBER	ATP luminescence	72 h	8.66 µM
N[C@@H](CC(=O)N1CCN(C(c2ccc(F)cc2)c2ccc(F)cc2)CC1)C(=O)N1Cc2ccccc2C1	RS4-11	ATP luminescence	24 h	28.3 µM
COc1cc([C@@H]2c3cc4c(cc3[C@@H](O[C@@H]3O[C@@H]5CO[C@@H](C)O[C@H]5[C@H](O)[C@H]3O)[C@H]3COC(=O)[C@H]23)OCO4)cc(OC)c1O	GISTT1	resazurin	72 h	> 1 µM
O=C1Nc2ccc(S(F)(F)(F)(F)F)cc2C(=O)CCc2ccccc21	L6	–	–	2.8 µM
CCC1=C[C@@H]2CN(C1)Cc1c([nH]c3ccccc13)[C@@](C(=O)OC)(c1cc3c(cc1OC)N(C)[C@H]1[C@@](O)(C(=O)OC)[C@H](OC(C)=O)[C@]4(CC)C=CCN5CC[C@]31[C@@H]54)C2	GISTT1	resazurin	72 h	0.23 µM
CC(C)[C@@H](N)c1nc2cc(-c3ccncc3F)sc2c(=O)[nH]1	COLO 205	MTT	–	1.19 µM
COC(=O)Nc1nc2ccc(C(=O)c3ccccc3)cc2[nH]1	GISTT1	resazurin	72 h	0.81 µM
Cc1ccc(-c2cc(COCc3ccc(C(C)C)cc3)c3cccnc3c2O)cc1	MDA-MB-453	MTS	72 h	0.9 µM
CCN(CC)CCCC(C)Nc1ccnc2cc(Cl)ccc12 (stereo not drawn)	GISTT1	resazurin	72 h	> 1 µM
COc1ccc2c(c1)C(=O)CCc1ccccc1C(=O)N2	L6	–	–	47 µM
CC(C)C[C@H](NC(=O)[C@H](Cc1ccccc1)NC(=O)c1cnccn1)B(O)O	NCI-H1838	ATP luminescence	–	0.053 µM
C=C(C)C(=O)Nc1ccc(-c2c(-c3ccc(Oc4nccc(C)n4)c(F)c3)c3c(N)ncnc3n2C)cc1	MDA-MB-453	ATP luminescence	96 h	> 10 µM
O=C1Nc2ccccc2C(=NO)CCc2ccccc21	L6	–	–	> 380 µM
COc1c2ccoc2c(OCC=C(C)C)c2oc(=O)ccc12	COLO 205	MTT	72 h	> 100 µM
COc1ccccc1C(=O)c1cc2c(-c3ccccc3)c(OC)ccc2o1	L1210	–	48 h	> 50 µM
CC(C)[C@H](N)C(=O)N1CCC[C@H]1B(O)O	RS4-11	ATP luminescence	24 h	0.147 µM
